Calls of active or inactive are those of the source.
Tests used:
Rattus norvegicus [1] = assay: Reversal of complete freund's adjuvant-induced thermal hypersensitivity in Sprague-Dawley rat at 30 mg/kg, po measured after 30 to 180 mins; assay type: functional, organism-based; parameters: dose 30 mg/kg
Liver microsome [2] = assay: (§1) Metabolic stability in rat liver microsomes assessed as compound remaining after 10 mins; assay type: ADME; conditions: microsomes, 10 min
Method in brief: (§2)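 Compound incubated 10 min with liver microsomes of the stated species; amount of parent remaining reported as percent.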

[3] = Clearance in rat at 2 mg/kg, iv; assay type: ADME, organism-based; parameters: dose 2 mg/kg, route intravenous; conditions: in vivo
Method in brief: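 Intravenous dosing at 2 mg/kg as a solution of the sodium salt in 20% HPβCD, n = 4 animals per group.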

[4] = Oral bioavailability in rat at 10 mg/kg; assay type: ADME, organism-based; conditions: in vivo
Method in brief: (§3)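 Oral dosing at 10 mg/kg as a solution of the sodium salt in 20% HPβCD, n = 4 animals per group.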

[5] = Half life in rat at 10 mg/kg, po; assay type: ADME, organism-based; parameters: dose 10 mg/kg, route oral; conditions: in vivo; method in brief: as §3
Rattus norvegicus [6] = assay: Reversal of complete freund's adjuvant-induced thermal hypersensitivity in po dosed Sprague-Dawley rat after 60 mins; assay type: functional
Method in brief: (§4)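 Male Sprague−Dawley rats (195−350 g), intraplantar CFA (100 μL, 1:1 CFA:saline) with testing 24 h later, or carrageenan-λ (200 μL, 10 mg/mL) with testing 3 h later. Radiant heat withdrawal latency, 10−15 s baseline, 20 s cutoff; rats with ≥25% latency drop kept. Oral dosing at 2.5 mL/kg. Percent reversal = (treatment − post)/(pre − post) × 100, scored blind.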

[7] = target: T1, Transient receptor potential cation channel subfamily V member 1 (Homo sapiens, UniProt Q8NER1); assay: Antagonist activity at recombinant human TRPV1 expressed in HEK293 cells assessed as inhibition of capsaicin-induced Ca2+ influx preincubated for 5 mins followed by capsaicin challenge; assay type: cell-based
[8] = (§5) Metabolic stability in human liver microsomes assessed as compound remaining after 10 mins; assay type: ADME; conditions: liver microsomes, read-out: Stability; method in brief: as §2
[9] = as §1; assay type: ADME; conditions: liver microsomes, read-out: Stability; method in brief: as §2
Rattus norvegicus [10] = assay: Reversal of complete freund's adjuvant-induced thermal hypersensitivity in po dosed Sprague-Dawley rat measured at 3 hrs; assay type: functional; method in brief: as §4
Rattus norvegicus [11] = assay: Reversal of complete freund's adjuvant-induced thermal hypersensitivity in po dosed Sprague-Dawley rat measured at 30 mins; assay type: functional; method in brief: as §4
Liver microsome [12] = assay: as §5; assay type: ADME; conditions: microsomes, 10 min; method in brief: as §2
[13] = target: T1, Transient receptor potential cation channel subfamily V member 1; assay: Antagonist activity at recombinant human TRPV1 expressed in HEK293 cells assessed as inhibition of capsaicin-induced Ca2+ influx at 1 uM preincubated for 5 mins followed by capsaicin challenge relative to control; assay type: cell-based
Method in brief: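 HEK293 cells stably expressing human TRPV1, loaded with Calcium 3 dye 35 min at 37 °C, then 25 min at room temperature. Compound added and Ca²⁺ read 5 min (FLIPR or FDSS) before capsaicin at ~EC80 (typically 0.020−0.030 μM final). Response normalised to 90 or 100 μM capsaicin (100%) and 0.6 pM (0%).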

Rattus norvegicus [14] = assay: Reversal of complete freund's adjuvant-induced thermal hypersensitivity in Sprague-Dawley rat at 10 mg/kg, po measured after 30 to 180 mins; assay type: functional, organism-based; parameters: dose 10 mg/kg
Rattus norvegicus [15] = assay: Reversal of complete freund's adjuvant-induced thermal hypersensitivity in po dosed Sprague-Dawley rat measured after 30 to 180 mins; assay type: functional, organism-based; method in brief: as §4
Rattus norvegicus [16] = organism: Rattus norvegicus; assay: Drug metabolism in rat assessed as formation of (trans)-1-(2-{2-[2-(4-Trifluoromethyl-phenyl)-vinyl]-1H-benzoimidazol-5-yl}-phenyl)-ethanone; assay type: ADME, organism-based; conditions: in vivo
Rattus norvegicus [17] = assay: Reversal of complete freund's adjuvant-induced thermal hypersensitivity in po dosed Sprague-Dawley rat assessed as plasma concentration required to reach ED80 measured at 100 mins; assay type: functional
Method in brief: (§6)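 Rats dosed orally 100 min before radiant-heat testing. For CFA, plasma taken right after behavioural testing; for carrageenan, taken from a separate group dosed identically. Blood collected on lithium heparin and centrifuged, plasma stored at −80 °C. Plasma levels matching ED50 and ED80 (EC50/EC80) computed from the dose−response data.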

Rattus norvegicus [18] = assay: Reversal of complete freund's adjuvant-induced thermal hypersensitivity in po dosed Sprague-Dawley rat assessed as plasma concentration required to reach ED50 measured at 100 mins; assay type: functional; method in brief: as §6
Rattus norvegicus [19] = assay: Reversal of complete freund's adjuvant-induced thermal hypersensitivity in po dosed Sprague-Dawley rat measured at 100 mins; assay type: functional; method in brief: as §4
Rattus norvegicus [20] = organism: Rattus norvegicus; assay: Drug level in rat treated with (trans)-1-(2-{2-[2-(4-Trifluoromethyl-phenyl)-vinyl]-1H-benzoimidazol-5-yl}-phenyl)-ethanol; assay type: ADME, organism-based; conditions: in vivo

T1 sequence (Q8NER1 whole entry): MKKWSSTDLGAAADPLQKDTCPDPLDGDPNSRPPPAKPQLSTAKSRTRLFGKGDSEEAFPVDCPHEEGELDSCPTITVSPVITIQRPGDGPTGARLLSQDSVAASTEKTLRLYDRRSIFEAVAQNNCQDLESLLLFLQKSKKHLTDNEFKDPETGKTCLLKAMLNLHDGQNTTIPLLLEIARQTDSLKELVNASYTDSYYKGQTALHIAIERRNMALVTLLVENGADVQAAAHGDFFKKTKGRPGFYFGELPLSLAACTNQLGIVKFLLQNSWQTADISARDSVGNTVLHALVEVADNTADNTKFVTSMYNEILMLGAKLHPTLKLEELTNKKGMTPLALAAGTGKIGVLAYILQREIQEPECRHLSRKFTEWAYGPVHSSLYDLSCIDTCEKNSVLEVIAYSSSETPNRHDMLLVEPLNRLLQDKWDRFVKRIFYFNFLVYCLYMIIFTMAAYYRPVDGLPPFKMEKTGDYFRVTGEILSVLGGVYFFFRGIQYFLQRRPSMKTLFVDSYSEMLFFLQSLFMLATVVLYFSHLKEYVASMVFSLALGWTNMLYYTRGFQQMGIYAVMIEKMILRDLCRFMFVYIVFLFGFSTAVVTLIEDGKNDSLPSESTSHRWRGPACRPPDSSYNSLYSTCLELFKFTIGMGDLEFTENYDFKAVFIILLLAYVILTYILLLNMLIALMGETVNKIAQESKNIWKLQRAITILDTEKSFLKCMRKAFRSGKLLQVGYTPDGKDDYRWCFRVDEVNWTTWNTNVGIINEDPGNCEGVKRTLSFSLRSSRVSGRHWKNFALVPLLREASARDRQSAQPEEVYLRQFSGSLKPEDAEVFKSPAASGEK

With Cc1ccc(-c2cc(C(F)(F)F)nn2-c2ccc(S(N)(=O)=O)cc2)cc1 the Activity (Rattus norvegicus [1]) was “Active”.

With NS(=O)(=O)c1ccccc1-c1ccc2[nH]c(/C=C/c3cccc(OC(F)(F)F)c3)nc2c1 the Stability (Liver microsome [2]) was “Unstable”.

Compound CS(=O)(=O)Nc1ccccc1-c1ccc2[nH]c(/C=C/c3ccc(C(F)(F)F)cc3)nc2c1 has a clearance [3] of 13 mL/min/kg, a bioavailability [4] of 65% and a half-life [5] of 4 h. The Activity (Rattus norvegicus [6]) was “Dose-dependent effect”, the ED50 (Rattus norvegicus [6]; Rattus norvegicus, Sprague-Dawley, po, 1 h) was 4.3 mg/kg and the IC50 [7] was 10 nM. The remaining at 10 min [8] was 85% and the remaining at 10 min [9] was 50%.

Work on CC(C)(O)c1ccccc1-c1ccc2[nH]c(C#Cc3ccccc3)nc2c1 yielded a bioavailability [4] of 13%, an IC50 [7] of 2.8 nM and an Activity (Rattus norvegicus [10]) of 41%. The Activity (Rattus norvegicus [11]) was 71%, the Stability (Liver microsome [12]) was “Stable” and the Stability (Liver microsome [2]) was “Stable”.

In the case of CC(C)(O)c1ccccc1-c1ccc2[nH]c(/C=C/c3cccc(C(F)(F)F)c3)nc2c1, the Activity (Rattus norvegicus [6]) is reported as 58% and the IC50 [7] is reported as 4.9 nM.

With CS(=O)(=O)Nc1ccccc1-c1ccc2[nH]c(/C=C/c3ccccc3C(F)(F)F)nc2c1 the inhibition [13] was 44%.

CC(C)(O)c1ccccc1-c1ccc2[nH]c(CCc3ccc(C(F)(F)F)cc3)nc2c1 gave an IC50 [7] of 2.8 nM, a remaining at 10 min [8] of 45% and a remaining at 10 min [9] of 5%.

CC(C)(C)c1ccc(/C=C/c2nc3cc(-c4ccc(C(N)=O)cc4)ccc3[nH]2)cc1 gave an inhibition [13] of 10%.

With CC(C)(C)c1ccc(/C=C/c2nc3cc(-c4ccccc4NS(C)(=O)=O)ccc3[nH]2)cc1 the remaining at 10 min [8] was 9% and the remaining at 10 min [9] was 29%.

Compound CC(C)(C)c1ccc(/C=C/c2nc3cc(-c4cccc(C(N)=O)c4)ccc3[nH]2)cc1 has an inhibition [13] of 12%.

With NS(=O)(=O)c1ccccc1-c1ccc2[nH]c(/C=C/c3ccc(OC(F)(F)F)cc3)nc2c1 the Stability (Liver microsome [2]) was “Unstable”.

For CS(=O)(=O)Nc1ccccc1-c1ccc2[nH]c(/C=C/c3ccc(OC(F)(F)F)cc3)nc2c1, the Activity (Rattus norvegicus [14]) was “inactive”, the IC50 [7] was 17 nM and the Stability (Liver microsome [2]) was “Stable”.

For CC(C)(O)c1ccccc1-c1ccc2[nH]c(/C=C/c3ccc(S(=O)(=O)C(F)(F)F)cc3)nc2c1, the IC50 [7] was 19 nM and the Activity (Rattus norvegicus [15]) was “inactive”.

Work on CC(C)(C)c1ccc(/C=C/c2nc3cc(-c4ccccc4C(N)=O)ccc3[nH]2)cc1 yielded an IC50 [7] of 40 nM.

For CC(O)c1ccccc1-c1ccc2[nH]c(/C=C/c3ccc(C(F)(F)F)cc3)nc2c1 (stereo not given), the Drug metabolism (Rattus norvegicus [16]) was “metabolite_detected”, the bioavailability [4] was 39% and the remaining at 10 min [8] was 97%. For the same compound, the remaining at 10 min [9] was 89%.

With CC(C)(O)c1ccccc1-c1ccc2[nH]c(/C=C/c3ccc(OC(F)(F)F)cc3)nc2c1 the IC50 [7] was 5.9 nM, the Activity (Rattus norvegicus [15]) was “inactive” and the Stability (Liver microsome [12]) was “Stable”. For the same compound, the Stability (Liver microsome [2]) was “Stable”.

Compound NS(=O)(=O)c1ccccc1-c1ccc2[nH]c(/C=C/c3ccc(C(F)(F)F)cc3)nc2c1 has an Activity (Rattus norvegicus [17]) of 62788 ng/mL, an Activity (Rattus norvegicus [18]) of 1757 ng/mL and an ED50 (Rattus norvegicus [19]) of 2.6 mg/kg. It also gave an ED80 (Rattus norvegicus [19]) of 10.3 mg/kg.

CC(C)(C)c1ccc(CCCc2nc3cc(-c4ccccc4O)ccc3[nH]2)cc1 gave an inhibition [13] of 6%.

In the case of CC(C)c1ccc(/C=C/c2nc3cc(-c4ccccc4NS(C)(=O)=O)ccc3[nH]2)cc1, the IC50 [7] is reported as 9.2 nM.

With CC(=O)c1ccccc1-c1ccc2[nH]c(/C=C/c3ccc(C(F)(F)F)cc3)nc2c1 the Drug metabolism (Rattus norvegicus [20]) was “metabolite_detected”.

For CC(C)(O)c1ccccc1-c1ccc2[nH]c(C#Cc3ccc(C(F)(F)F)cc3)nc2c1, the IC50 [7] was 4.5 nM, the Stability (Liver microsome [12]) was “Stable” and the Stability (Liver microsome [2]) was “Stable”.

CS(=O)(=O)Nc1ccccc1-c1ccc2[nH]c(/C=C/c3ccc(OCC(F)(F)C(F)(F)F)cc3)nc2c1 showed an inhibition [13] of 63%.

In the case of CC(C)(O)c1ccccc1-c1ccc2[nH]c(/C=C/c3ccc(Cl)cc3)nc2c1, the IC50 [7] is reported as 5.7 nM, the Activity (Rattus norvegicus [15]) is reported as “inactive” and the Stability (Liver microsome [12]) is reported as “Stable”. The Stability (Liver microsome [2]) was “Stable”.

For CC(=O)c1ccccc1-c1ccc2[nH]c(/C=C/c3ccc(C(C)(C)C)cc3)nc2c1, the IC50 [7] was 25 nM, the remaining at 10 min [8] was 12% and the remaining at 10 min [9] was 43%.

Work on NS(=O)(=O)c1ccccc1-c1ccc2[nH]c(C#Cc3ccc(C(F)(F)F)cc3)nc2c1 yielded an IC50 [7] of 20 nM.

Compound CC(=O)Nc1ccc(-c2ccc3[nH]c(/C=C/c4ccc(C(C)(C)C)cc4)nc3c2)cc1 has an inhibition [13] of 10%.

With CS(=O)(=O)Nc1ccccc1-c1ccc2[nH]c(/C=C/c3cccc(C(F)(F)F)c3)nc2c1 the inhibition [13] was 48%.

With NS(=O)(=O)c1ccccc1-c1ccc2[nH]c(CCc3ccc(C(F)(F)F)cc3)nc2c1 the Stability (Liver microsome [12]) was “Unstable” and the Stability (Liver microsome [2]) was “Unstable”.

In the case of CC(C)(C)c1ccc(Cc2nc3cc(-c4ccccc4O)ccc3[nH]2)cc1, the inhibition [13] is reported as 6%.

From ChEMBL document CHEMBL3425511 (J Med Chem, 2015)
